Measurements published in ChEMBL document CHEMBL3745596, “Chlorophenoxy aminoalkyl derivatives as histamine H(3)R ligands and antiseizure agents” (Bioorg Med Chem, 2016).
pIC50, pKi: −log10 of the molar value. Active and inactive are the calls of the source.

Tests used:
Histamine H3 receptor = Histamine H3 receptor (Homo sapiens, UniProt Q9Y5N1); test: Displacement of [3H]-Nalpha-methylhistamine from human recombinant histamine H3 receptor expressed in HEK293 cells after 90 mins; assay type: cell-based
Sequence of Histamine H3 receptor (Q9Y5N1 whole entry): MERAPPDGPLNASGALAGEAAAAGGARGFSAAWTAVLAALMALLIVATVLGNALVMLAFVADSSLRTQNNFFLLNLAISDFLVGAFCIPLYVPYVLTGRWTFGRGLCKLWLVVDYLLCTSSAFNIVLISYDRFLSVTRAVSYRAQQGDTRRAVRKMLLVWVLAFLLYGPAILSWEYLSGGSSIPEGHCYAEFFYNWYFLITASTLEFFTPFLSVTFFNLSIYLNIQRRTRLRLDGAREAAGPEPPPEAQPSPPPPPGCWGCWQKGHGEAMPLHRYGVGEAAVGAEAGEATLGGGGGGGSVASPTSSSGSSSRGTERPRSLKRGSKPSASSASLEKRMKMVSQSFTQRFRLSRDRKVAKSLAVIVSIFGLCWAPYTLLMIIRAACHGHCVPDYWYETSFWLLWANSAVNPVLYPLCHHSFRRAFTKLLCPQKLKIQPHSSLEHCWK

Mus musculus [1] = test: Anticonvulsant activity in CF1 albino mouse assessed as protection against maximal electroshock-induced seizure at 3 mg/kg, ip after 0.5 hrs; assay type: functional, organism-based
Outline: (§1)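 Male CF-1 mice dosed ip as suspension in 0.5% methylcellulose. Corneal electrodes deliver 60 Hz alternating current, 50 mA for […], after a drop of 0.5% tetracaine HCl in 0.9% NaCl per eye. Protection means abolition of hindlimb tonic extension; scored as protected/tested, or ED50 with 95% confidence interval.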

Mus musculus [2] = test: Anticonvulsant activity in CF1 albino mouse assessed as protection against maximal electroshock-induced seizure at 10 mg/kg, ip after 0.5 hrs; assay type: functional, organism-based; outline: as §1
Mus musculus [3] = test: Anticonvulsant activity in CF1 albino mouse assessed as protection against maximal electroshock-induced seizure at 30 mg/kg, ip after 0.5 hrs; assay type: functional, organism-based; outline: as §1
Mus musculus [4] = test: Anticonvulsant activity in CF1 albino mouse assessed as protection against maximal electroshock-induced seizure at 30 mg/kg, ip after 4 hrs; assay type: functional, organism-based; outline: as §1
Mus musculus [5] = test: Anticonvulsant activity in CF1 albino mouse assessed as protection against maximal electroshock-induced seizure at 100 mg/kg, ip after 0.5 hrs; assay type: functional, organism-based; outline: as §1
Mus musculus [6] = test: Anticonvulsant activity in CF1 albino mouse assessed as protection against subcutaneous pentetrazole-induced seizure at 30 mg/kg, ip after 0.5 hrs; assay type: functional, organism-based
Outline: (§2)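 Male CF-1 mice, ip in 0.5% methylcellulose; pentetrazole at CD97 (85 mg/kg) injected subcutaneously in a loose fold of neck skin. Observed 30 min; absence of even a threshold seizure (single clonic spasm lasting at least 5 s) counted as protection. Scored protected/tested, or ED50.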

Mus musculus [7] = test: Anticonvulsant activity in CF1 albino mouse assessed as protection against subcutaneous pentetrazole-induced seizure at 30 mg/kg, ip after 4 hrs; assay type: functional, organism-based; outline: as §2
Mus musculus [8] = test: Anticonvulsant activity in CF1 albino mouse assessed as protection against subcutaneous pentetrazole-induced seizure at 100 mg/kg, ip after 0.5 hrs; assay type: functional, organism-based; outline: as §2
Mus musculus [9] = test: Neurotoxicity in CF1 albino mouse at 3 mg/kg, ip after 0.5 hrs by rotarod test; assay type: toxicity, organism-based; details: in vivo
Outline: (§3)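 Rotarod neurotoxicity in male albino CF-1 mice dosed ip with compound suspended in 0.5% methylcellulose. Animal placed on a 1 inch diameter knurled plastic rod rotating at 6 rpm. Neurotoxicity scored when the animal falls off three times within 1 min. Readout is number of animals toxic/number tested at the stated time after dosing. TD50 with 95% confidence interval from the quantitative study.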

Mus musculus [10] = test: Neurotoxicity in CF1 albino mouse at 10 mg/kg, ip after 0.5 hrs by rotarod test; assay type: toxicity, organism-based; details: in vivo
Outline: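 Rotarod neurotoxicity in male CF-1 mice dosed ip as 0.5% methylcellulose suspension: mouse placed on 1 inch knurled rod rotating at 6 rpm; toxicity when the animal falls off three times within 1 min, with other signs noted. Scored as toxic/tested at 0.5 h and 4 h.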

Mus musculus [11] = test: Neurotoxicity in CF1 albino mouse at 30 mg/kg, ip after 4 hrs by rotarod test; assay type: toxicity, organism-based; details: in vivo; outline: as §3
Mus musculus [12] = test: Neurotoxicity in CF1 albino mouse assessed as unable to grasp rotarod and death at 100 mg/kg, ip after 0.5 hrs by rotarod test; assay type: toxicity, organism-based; details: in vivo
Outline: (§4)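 Male albino CF-1 mice dosed ip with compound suspended in 0.5% methylcellulose, then placed on a 1-inch knurled plastic rod turning at 6 rpm. A fall three times within 1 min counted as neurotoxicity. Observations were made at 0.5 h and 4 h after dosing. Result given as animals showing toxicity per animals tested, with the kind of toxicity recorded.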

Mus musculus [13] = test: Neurotoxicity in CF1 albino mouse at 100 mg/kg, ip after 4 hrs by rotarod test; assay type: toxicity, organism-based; details: in vivo; outline: as §3
Mus musculus [14] = test: Neurotoxicity in CF1 albino mouse assessed as death at 300 mg/kg, ip after 0.5 hrs by rotarod test; assay type: toxicity, organism-based; details: in vivo; outline: as §4
Mus musculus [15] = test: Neurotoxicity in CF1 albino mouse at 300 mg/kg, ip after 4 hrs by rotarod test; assay type: toxicity, organism-based; details: in vivo; outline: as §3
Mus musculus [16] = test: Anticonvulsant activity in CF1 albino mouse assessed as protection against 6 Hz-psychomotor-induced seizure at 50 mg/kg, ip after 0.25 hrs; assay type: functional, organism-based
Outline: (§5)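 Male CF-1 mice, ip suspension in 0.5% methylcellulose. Corneal stimulation 0.2 ms monopolar rectangular pulses at 6 Hz, 32 mA for 3 s via constant-current device; mice without minimal clonic phase seizure counted protected. Groups of four; read at 0.25, 0.5, 1, 2, 4 h; result as protected/tested.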

Mus musculus [17] = test: Anticonvulsant activity in CF1 albino mouse assessed as protection against 6 Hz-psychomotor-induced seizure at 50 mg/kg, ip after 0.5 hrs; assay type: functional, organism-based; outline: as §5
Mus musculus [18] = test: Anticonvulsant activity in CF1 albino mouse assessed as protection against 6 Hz-psychomotor-induced seizure at 50 mg/kg, ip after 1 hr; assay type: functional, organism-based; outline: as §5
Mus musculus [19] = test: Anticonvulsant activity in CF1 albino mouse assessed as protection against 6 Hz-psychomotor-induced seizure at 50 mg/kg, ip after 2 hrs; assay type: functional, organism-based; outline: as §5
Mus musculus [20] = test: Anticonvulsant activity in CF1 albino mouse assessed as protection against 6 Hz-psychomotor-induced seizure at 50 mg/kg, ip after 4 hrs; assay type: functional, organism-based; outline: as §5
Mus musculus [21] = test: Anticonvulsant activity in CF1 albino mouse assessed as protection against 6 Hz-psychomotor-induced seizure at 30 mg/kg, ip after 0.25 to 4 hrs; assay type: functional, organism-based; outline: as §5
Mus musculus [22] = test: Neurotoxicity in CF1 albino mouse at 30 mg/kg, ip after 0.25 to 4 hrs by rotarod test; assay type: toxicity, organism-based; details: in vivo; outline: as §3
Mus musculus [23] = test: Anticonvulsant activity in CF1 albino mouse assessed as protection against subcutaneous pentetrazole-induced seizure at 100 mg/kg, ip after 4 hrs; assay type: functional, organism-based; outline: as §2
Mus musculus [24] = test: Neurotoxicity in CF1 albino mouse at 30 mg/kg, ip after 0.5 hrs by rotarod test; assay type: toxicity, organism-based; details: in vivo; outline: as §3
Rattus norvegicus = test: Anticonvulsant activity in Sprague-Dawley rat assessed as protection against maximal electroshock-induced seizure at 30 mg/kg, po; assay type: functional
Mus musculus [25] = test: Anticonvulsant activity in CF1 albino mouse assessed as protection against maximal electroshock-induced seizure at 100 mg/kg, ip after 4 hrs; assay type: functional, organism-based; outline: as §1
[26] = Antiproliferative activity against human IMR32 cells assessed as cell viability after 48 hrs by formazan EZ4U dye based assay; details: IMR-32, 48 h
Outline: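 HEK-293 (1.5 × 10⁴/well) or IMR-32 (2 × 10⁴/well) cells in DMEM with 10% FBS, 37 °C, 5% CO₂, grown 24 h to about 60% confluence; compounds 0.01–250 µM final, DMSO at most 1%, 48 h.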

Mus musculus [27] = test: Anticonvulsant activity in ip dosed CF1 albino mouse assessed as protection against maximal electroshock-induced seizure after 0.25 hrs; assay type: functional; outline: as §1
Mus musculus [28] = test: Anticonvulsant activity in ip dosed CF1 albino mouse assessed as protection against subcutaneous pentetrazole-induced seizure after 0.25 hrs; assay type: functional; outline: as §2
Mus musculus [29] = test: Protective index, ratio of TD50 for ip dosed CF1 albino mouse to ED50 for ip dosed CF1 albino mouse assessed as protection against maximal electroshock-induced seizure after 0.25 hrs; assay type: functional
Mus musculus [30] = test: Neurotoxicity in CF1 albino mouse at 50 mg/kg, ip after 1 hr by rotarod test; assay type: toxicity, organism-based; details: in vivo; outline: as §3
Mus musculus [31] = test: Neurotoxicity in CF1 albino mouse at 50 mg/kg, ip after 2 hrs by rotarod test; assay type: toxicity, organism-based; details: in vivo; outline: as §3
Mus musculus [32] = test: Neurotoxicity in CF1 albino mouse at 50 mg/kg, ip after 4 hrs by rotarod test; assay type: toxicity, organism-based; details: in vivo; outline: as §3

SMILES	pKi (Histamine H3 receptor)	Activity (Mus musculus [1])	Activity (Mus musculus [2])	Activity (Mus musculus [3])	Activity (Mus musculus [4])	Activity (Mus musculus [5])	Activity (Mus musculus [6])	Activity (Mus musculus [7])	Activity (Mus musculus [8])	Activity (Mus musculus [9])	Activity (Mus musculus [10])	Activity (Mus musculus [11])	Activity (Mus musculus [12])	Activity (Mus musculus [13])	Activity (Mus musculus [14])	Activity (Mus musculus [15])	Activity (Mus musculus [16])	Activity (Mus musculus [23])	Activity (Mus musculus [24])	Activity (Rattus norvegicus)	other results
Clc1cccc(OCCCCCCN2CCCCCC2)c1.O=C(O)C(=O)O	6.53	inactive	inactive	Active	inactive	Active	inactive	inactive	inactive	Non-toxic	Non-toxic	Non-toxic	Toxic	Non-toxic	Toxic	Non-toxic	inactive	–	–	–	Activity (Mus musculus [17]): inactive; Activity (Mus musculus [18]): inactive; Activity (Mus musculus [19]): inactive; Activity (Mus musculus [20]): inactive; Activity (Mus musculus [21]): inactive; Activity (Mus musculus [22]): Non-toxic
Clc1ccc(OCCCCCN2CCCCC2)cc1.O=C(O)C(=O)O	6.37	inactive	inactive	Active	inactive	Active	inactive	inactive	inactive	Non-toxic	Non-toxic	Non-toxic	Toxic	Non-toxic	Toxic	Non-toxic	–	inactive	Non-toxic	inactive	–
CC1CCCN(CCCCCCCOc2cccc(Cl)c2)C1.O=C(O)C(=O)O (configuration not stated)	6.33	–	–	inactive	inactive	Active	inactive	inactive	inactive	–	–	Non-toxic	Toxic	Non-toxic	Toxic	Non-toxic	–	inactive	Non-toxic	–	Activity (Mus musculus [25]): Active
COc1cccc2c1C(=O)c1c(O)c3c(c(O)c1C2=O)C[C@@](O)(C(=O)CO)C[C@@H]3O[C@H]1C[C@H](N)[C@H](O)[C@H](C)O1 [DOXORUBICIN]	–	–	–	–	–	–	–	–	–	–	–	–	–	–	–	–	–	–	–	–	pIC50 [26]: 8.29
Nc1nnc(-c2cccc(Cl)c2Cl)c(N)n1 [LAMOTRIGINE]	–	–	–	–	–	–	–	–	–	–	–	–	–	–	–	–	–	–	–	–	ED50 (Mus musculus [27]): 7.47 mg/kg; ED50 (Mus musculus [28]): > 40 mg/kg; Ratio TD50/ED50 (Mus musculus [29]): 4
CC1CCN(CCCCCCOc2cccc(Cl)c2)CC1.O=C(O)C(=O)O	6.39	inactive	inactive	Active	inactive	Active	inactive	inactive	–	Non-toxic	Non-toxic	Non-toxic	–	Non-toxic	Toxic	Non-toxic	Active	–	Non-toxic	25%	Activity (Mus musculus [25]): Active; Activity (Mus musculus [30]): Non-toxic; Activity (Mus musculus [31]): Non-toxic; Activity (Mus musculus [32]): Non-toxic
